Assay results published in ChEMBL document CHEMBL1152809, “Structure-activity relationships of orotidine-5'-monophosphate decarboxylase inhibitors as anticancer agents” (J Med Chem, 2009).
The source made the active and inactive calls. No cut-off for these calls is given here.

Assays:
OVCAR-4 = assay: Antitumor activity against human OVCAR4 cells after 3 days by WST1 assay; assay type: functional, cell-based; settings: for IC50: OVCAR-4, 72 h
Method in brief: (§1)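 Cell lines grown in Iscove's MDM with 5% FCS, 50 µM 2-mercaptoethanol, penicillin and streptomycin; suspension lines kept at 0.5-1.5 × 10^6 cells/mL, adherent lines subconfluent. Cells seeded in triplicate at 10^4 cells/100 µL. Compounds were dissolved in water and added immediately at 0 to 100 µM final. WST.1 read at 440 nm on day 3; IC50 taken from OD versus concentration plots.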

SNB-19 = assay: Antitumor activity against human SNB19 cells up to 50 uM after 3 days by WST1 assay; assay type: functional, cell-based; method in brief: as §1
[1] = Cytotoxicity against human CCD-967 cells up to 50 uM after 3 days by WST1 assay; assay type: cell-based; settings: ccd-967, 72 h
Method in brief: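 Cells grown in Iscove's MDM with 5% FCS, 50 µM 2-mercaptoethanol and antibiotics, kept subconfluent if adherent. Seeded in triplicate at 10^4 cells/100 µL with compounds (in water) added at once, 0 to 100 µM final. WST.1 formazan read at 440 nm on day 3; IC50 from OD versus concentration.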

[2] = Antitumor activity against human OCI-AML1 cells after 3 days by WST1 assay; assay type: functional, cell-based; settings: ML1, 72 h; method in brief: as §1
[3] = Antitumor activity against human OCI-LY7 cells after 3 days by WST1 assay; assay type: functional, cell-based; settings: OCI-Ly7, 72 h; method in brief: as §1
Hs-578T = assay: Antitumor activity against human Hs 578T cells up to 50 uM after 3 days by WST1 assay; assay type: functional, cell-based; method in brief: as §1
PC-3 = assay: Antitumor activity against human PC3 cells up to 50 uM after 3 days by WST1 assay; assay type: functional, cell-based; method in brief: as §1
[4] = Antitumor activity against human OCI-My 2 cells after 3 days by WST1 assay; assay type: functional, cell-based; settings: 72 h; method in brief: as §1
[5] = Antitumor activity against human LOX cells after 3 days by WST1 assay; assay type: functional, cell-based; settings: 72 h; method in brief: as §1
COLO 205 = assay: Antitumor activity against human COLO205 cells after 3 days by WST1 assay; assay type: functional, cell-based; settings: for IC50: COLO 205, 72 h; method in brief: as §1
OCI-AML2 = assay: Antitumor activity against human OCI-AML2 cells after 3 days by WST1 assay; assay type: functional, cell-based; settings: OCI-AML2, 72 h; method in brief: as §1
[6] = Antitumor activity against human MDA468 cells after 3 days by WST1 assay; assay type: functional, cell-based; settings: MDA-MB-468, 72 h; method in brief: as §1
[7] = Antitumor activity against human SKW3 cells after 3 days by WST1 assay; assay type: functional, cell-based; settings: SKW3, 72 h; method in brief: as §1
MDA-MB-468 = assay: Antitumor activity against human MDA468 cells up to 50 uM after 3 days by WST1 assay; assay type: functional, cell-based; method in brief: as §1
MCF7 [8] = assay: Antitumor activity against human MCF7 cells after 3 days by WST1 assay; assay type: functional, cell-based; settings: MCF7, 72 h; method in brief: as §1
MCF7 [9] = assay: Antitumor activity against human MCF7 cells up to 50 uM after 3 days by WST1 assay; assay type: functional, cell-based; method in brief: as §1
T47D = assay: Antitumor activity against human T47D cells up to 50 uM after 3 days by WST1 assay; assay type: functional, cell-based; method in brief: as §1

| Structure (SMILES) | IC50 (OVCAR-4) | IC50 (COLO 205) | IC50 (OCI-AML2) | IC50 (MCF7 [8]) | Activity (SNB-19) | Activity [1] | IC50 [2] | IC50 [3] | Activity (Hs-578T) | Activity (PC-3) | IC50 [4] | IC50 [5] | IC50 [6] | IC50 [7] | Activity (MDA-MB-468) | Activity (MCF7 [9]) | Activity (T47D) | Activity (OVCAR-4) | Activity (COLO 205) |
| --- | --- | --- | --- | --- | --- | --- | --- | --- | --- | --- | --- | --- | --- | --- | --- | --- | --- | --- | --- |
| CNc1cc(=O)[nH]c(=O)n1[C@@H]1O[C@H](CO)[C@@H](O)[C@H]1O | > 50 µM | > 50 µM | > 50 µM | > 50 µM | inactive | Not Active | > 50 µM | > 50 µM | inactive | inactive | > 50 µM | > 50 µM | > 50 µM | > 50 µM | inactive | inactive | inactive | – | – |
| O=Cc1cc(=O)[nH]c(=O)n1[C@@H]1O[C@H](CO)[C@@H](O)[C@H]1O | – | – | > 50 µM | > 50 µM | inactive | Not Active | > 50 µM | > 50 µM | inactive | inactive | > 50 µM | > 50 µM | > 50 µM | > 50 µM | inactive | inactive | inactive | inactive | inactive |
| CN(C)c1cc(=O)[nH]c(=O)n1[C@@H]1O[C@H](CO)[C@@H](O)[C@H]1O | > 50 µM | > 50 µM | > 50 µM | > 50 µM | inactive | Not Active | > 50 µM | > 50 µM | inactive | inactive | > 50 µM | > 50 µM | > 50 µM | > 50 µM | inactive | inactive | inactive | – | – |
| Nc1cc(=O)[nH]c(=O)n1[C@@H]1O[C@H](CO)[C@@H](O)[C@H]1O | > 50 µM | > 50 µM | > 50 µM | > 50 µM | inactive | Not Active | > 50 µM | > 50 µM | inactive | inactive | > 50 µM | > 50 µM | > 50 µM | > 50 µM | inactive | inactive | inactive | – | – |
| O=c1[nH]c(=O)n([C@@H]2O[C@H](CO)[C@@H](O)[C@H]2O)c(I)c1Br | > 50 µM | > 50 µM | > 50 µM | > 50 µM | inactive | Not Active | > 50 µM | > 50 µM | inactive | inactive | > 50 µM | > 50 µM | > 50 µM | > 50 µM | inactive | inactive | inactive | – | – |
| O=c1cc(O)n([C@@H]2O[C@H](CO)[C@@H](O)[C@H]2O)c(=O)[nH]1 | > 50 µM | > 50 µM | > 50 µM | > 50 µM | inactive | Not Active | > 50 µM | > 50 µM | inactive | inactive | > 50 µM | > 50 µM | > 50 µM | > 50 µM | inactive | inactive | inactive | – | – |
| O=c1[nH]c(=O)n([C@@H]2O[C@H](CO)[C@@H](O)[C@H]2O)cc1F [5-FLUOROURIDINE] | – | – | – | – | inactive | Not Active | – | – | inactive | inactive | – | – | – | – | inactive | inactive | inactive | – | – |
| O=c1cc(O)n([C@@H]2O[C@H](COP(=O)(O)O)[C@@H](O)[C@H]2O)c(=O)[nH]1 | > 50 µM | > 50 µM | > 50 µM | > 50 µM | inactive | Not Active | > 50 µM | > 50 µM | inactive | inactive | > 50 µM | > 50 µM | > 50 µM | > 50 µM | inactive | inactive | inactive | – | – |
| O=c1[nH]c(=O)n([C@@H]2O[C@H](CO)[C@@H](O)[C@H]2O)c(I)c1F | > 50 µM | > 50 µM | > 50 µM | > 50 µM | inactive | Not Active | > 50 µM | > 50 µM | inactive | inactive | > 50 µM | > 50 µM | > 50 µM | > 50 µM | inactive | inactive | inactive | – | – |

The next lines start with results.

| IC50 (OVCAR-4) | IC50 (COLO 205) | IC50 (OCI-AML2) | IC50 (MCF7 [8]) | Structure (SMILES) | Activity (SNB-19) | Activity [1] | IC50 [2] | IC50 [3] | Activity (Hs-578T) | Activity (PC-3) | IC50 [4] | IC50 [5] | IC50 [6] | IC50 [7] | Activity (MDA-MB-468) | Activity (MCF7 [9]) | Activity (T47D) | Activity (OVCAR-4) | Activity (COLO 205) |
| --- | --- | --- | --- | --- | --- | --- | --- | --- | --- | --- | --- | --- | --- | --- | --- | --- | --- | --- | --- |
| > 50 µM | > 50 µM | > 50 µM | > 50 µM | O=c1cc(I)n([C@@H]2O[C@H](CO)[C@@H](O)[C@H]2O)c(=O)[nH]1 | inactive | Not Active | 15.3 µM | > 50 µM | inactive | inactive | 27.8 µM | > 50 µM | > 50 µM | 18.9 µM | inactive | inactive | inactive | – | – |
| > 50 µM | > 50 µM | > 50 µM | > 50 µM | CN(C)c1cc(=O)[nH]c(=O)[nH]1 | inactive | Not Active | > 50 µM | > 50 µM | inactive | inactive | > 50 µM | > 50 µM | > 50 µM | > 50 µM | inactive | inactive | inactive | – | – |
| > 50 µM | > 50 µM | 11.7 µM | 4.4 µM | CC(=O)OC[C@H]1O[C@@H](n2c(I)cc(=O)[nH]c2=O)[C@H](O)[C@@H]1O | inactive | Not Active | 15.2 µM | 36.2 µM | inactive | inactive | 1.3 µM | 1.1 µM | > 50 µM | 1.6 µM | inactive | – | inactive | – | – |
| > 50 µM | > 50 µM | > 50 µM | > 50 µM | [N-]=[N+]=Nc1cc(=O)[nH]c(=O)n1[C@@H]1O[C@H](CO)[C@@H](O)[C@H]1O | inactive | Not Active | > 50 µM | > 50 µM | inactive | inactive | > 50 µM | > 50 µM | > 50 µM | > 50 µM | inactive | inactive | inactive | – | – |
| – | – | > 50 µM | > 50 µM | O=c1cc(NO)n([C@@H]2O[C@H](CO)[C@@H](O)[C@H]2O)c(=O)[nH]1 | inactive | Not Active | > 50 µM | > 50 µM | inactive | inactive | > 50 µM | > 50 µM | > 50 µM | > 50 µM | inactive | inactive | inactive | inactive | inactive |
| > 50 µM | > 50 µM | 16 µM | > 50 µM | O=c1cnn([C@@H]2O[C@H](COP(=O)(O)O)[C@@H](O)[C@H]2O)c(=O)[nH]1 [6-AZA-URIDINE MONOPHOSPHATE] | inactive | Not Active | 6.1 µM | > 50 µM | inactive | inactive | 18.7 µM | 6.7 µM | > 50 µM | 2.8 µM | inactive | inactive | inactive | – | – |
| – | – | – | 31.4 µM | CCc1c(F)c(=O)[nH]c(=O)n1[C@@H]1O[C@H](CO)[C@@H](O)[C@H]1O | inactive | Not Active | 2.1 µM | 1.9 µM | inactive | inactive | 1.4 µM | 4.5 µM | 5.3 µM | 1.2 µM | – | – | inactive | – | – |
